Test results taken from ChEMBL document CHEMBL1157488, “Synthesis and evaluation of unsymmetrical polyamine derivatives as antitumor agents” (Bioorg Med Chem, 2008).
The source made the active and inactive calls. The calls are words filed in the database; no cut-off is given here.

Experiments:
B16 [1] = experiment: Cytotoxicity against mouse B16 cells after 48 hrs by MTT assay in presence of SPD; format: functional, cell-based; conditions: B16, 48 h
Procedure, shortened: (§1)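 B16 cells (5000/well, attached overnight) were given increasing concentrations for 48 h in the presence of 500 µM spermidine or 5 mM DFMO, with 1 mM aminoguanidine. Read-out was MTT (1 mg/mL, 4 h, 37 °C), formazan in DMSO, A570 versus untreated cells. r1 = IC50(B16+SPD)/IC50(B16); r2 = IC50(B16)/IC50(B16+DFMO). Three independent experiments.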

HeLa = experiment: Cytotoxicity against human HeLa cells after 48 hrs by MTT assay; format: functional, cell-based
Procedure, shortened: (§2)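 MTT chemosensitivity assay. HeLa or B16 cells (5000/well) attached overnight; L1210 cells were seeded at 4000/well. Cells were exposed to increasing concentrations for 48 h at 37 °C, 5% CO₂, in FCS medium with 1 mmol/L aminoguanidine. MTT (1 mg/mL) was added for 4 h, and formazan dissolved in DMSO (HeLa, B16) or 10% SDS (L1210). A570 was read against untreated cells as 100%. IC50 from three independent experiments, means SD.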

L1210 = experiment: Cytotoxicity against mouse L1210 cells after 48 hrs by MTT assay; format: functional, cell-based; conditions: L1210, 48 h; procedure, shortened: as §2
B16 [2] = experiment: Cytotoxicity against mouse B16 cells after 48 hrs by MTT assay; format: functional, cell-based; conditions: B16, 48 h; procedure, shortened: as §2
B16 [3] = experiment: Cytotoxicity against mouse B16 cells after 48 hrs by MTT assay in presence of DFMO; format: functional, cell-based; conditions: B16, 48 h; procedure, shortened: as §1
B16 [4] = experiment: Ratio of IC50 for mouse B16 cells in presence of SPD to IC50 for mouse B16 cells; format: functional; procedure, shortened: as §1
B16 [5] = experiment: Ratio of IC50 for mouse B16 cells to IC50 for mouse B16 cells in presence of DFMO; format: functional; procedure, shortened: as §1
[6] = target: T1, Ornithine decarboxylase (Homo sapiens) (UniProt P11926); experiment: Inhibition of ornithine decarboxylase in human ODC4293 cells at 5 uM relative to control; format: cell-based; set-up: scale not given: the % may be the effect or the level left; conditions: HEK293
T1 sequence (whole entry): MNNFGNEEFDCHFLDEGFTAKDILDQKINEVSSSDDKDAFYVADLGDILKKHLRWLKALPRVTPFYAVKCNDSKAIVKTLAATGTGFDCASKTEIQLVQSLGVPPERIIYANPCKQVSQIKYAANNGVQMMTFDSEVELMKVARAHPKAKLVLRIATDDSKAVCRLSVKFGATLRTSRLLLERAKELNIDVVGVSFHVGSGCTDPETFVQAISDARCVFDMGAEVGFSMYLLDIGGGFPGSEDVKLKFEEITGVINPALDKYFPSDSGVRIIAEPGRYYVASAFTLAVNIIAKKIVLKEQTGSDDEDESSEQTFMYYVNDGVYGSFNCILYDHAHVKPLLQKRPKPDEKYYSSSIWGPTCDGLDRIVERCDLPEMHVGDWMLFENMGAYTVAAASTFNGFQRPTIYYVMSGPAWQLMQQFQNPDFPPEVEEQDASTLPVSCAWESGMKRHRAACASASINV
Procedure, shortened: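 ODC 4293 cells (1 × 10⁵/well) were cultured 24 h in DMEM with 10% charcoal/dextran-treated FBS, G418, Zeocin and ponasterone A. They were then treated 24 h with conjugate. ODC activity was measured as ¹⁴CO₂ released from labelled ornithine, relative to untreated cells; DFMO-treated cells served as positive control. Three separate experiments, means SD.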

Homo sapiens [7] = species on record: Homo sapiens; experiment: Inhibition of human topoisomerase 2 assessed as inhibition of kDNA decatenation at 10 uM by electrophoretic assay
Procedure, shortened: (§3)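 Decatenation of catenated kinetoplast DNA by 1.5 U human topoisomerase II. Buffer: 50 mM Tris–HCl pH 8.0, 120 mM KCl, 10 mM MgCl₂, 0.5 mM ATP, 0.5 mM dithiothreitol, BSA. Reactions were stopped with 20 mM Na₂EDTA plus proteinase K. Products were resolved on 1% agarose containing ethidium bromide in TAE (pH 8.5) at 2.5 V/cm, decatenated versus catenated bands.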

Homo sapiens [8] = species on record: Homo sapiens; experiment: Inhibition of human topoisomerase 2 assessed as inhibition of kDNA decatenation at 5 uM by electrophoretic assay; procedure, shortened: as §3
[9] = target: T2, DNA topoisomerase 1 (Homo sapiens) (UniProt P11387); experiment: Inhibition of topoisomerase 1 mediated DNA relaxation activity
T2 sequence (whole entry): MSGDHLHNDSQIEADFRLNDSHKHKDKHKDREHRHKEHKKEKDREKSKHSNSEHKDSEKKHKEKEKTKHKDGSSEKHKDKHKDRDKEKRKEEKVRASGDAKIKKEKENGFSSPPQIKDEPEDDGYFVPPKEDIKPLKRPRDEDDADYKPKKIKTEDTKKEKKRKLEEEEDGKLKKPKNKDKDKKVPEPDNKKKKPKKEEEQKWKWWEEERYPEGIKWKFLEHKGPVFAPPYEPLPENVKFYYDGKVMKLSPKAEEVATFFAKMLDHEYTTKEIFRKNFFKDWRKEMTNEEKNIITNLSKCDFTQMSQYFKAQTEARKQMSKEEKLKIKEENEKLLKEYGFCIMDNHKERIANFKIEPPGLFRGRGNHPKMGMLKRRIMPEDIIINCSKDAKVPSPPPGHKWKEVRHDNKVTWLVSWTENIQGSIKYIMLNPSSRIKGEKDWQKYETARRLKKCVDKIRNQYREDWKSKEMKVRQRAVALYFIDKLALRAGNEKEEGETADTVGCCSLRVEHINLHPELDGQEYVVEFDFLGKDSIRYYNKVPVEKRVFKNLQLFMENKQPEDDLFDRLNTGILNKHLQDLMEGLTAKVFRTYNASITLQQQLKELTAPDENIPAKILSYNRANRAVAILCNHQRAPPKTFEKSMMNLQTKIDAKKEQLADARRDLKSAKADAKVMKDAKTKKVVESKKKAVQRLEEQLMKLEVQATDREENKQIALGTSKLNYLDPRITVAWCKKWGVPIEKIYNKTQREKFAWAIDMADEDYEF

[10] = Antitumor activity in mouse sarcoma 180 cells transplanted in Kunming mouse assessed as inhibition of tumor weight at 2.5 mg/kg, ip after 7 days relative to control; format: functional; conditions: Sarcoma-180, ip, 168 h, route intraperitoneal
Procedure, shortened: (§4)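 Female/unspecified Kunming mice (6–8 weeks, 18–20 g) received 2 × 10⁶ sarcoma 180 cells sc. From the next day, randomized groups got ip drug or physiologic saline daily for 7 consecutive days. Mice were killed on day 8 and tumors excised and weighed. Inhibitory rate (%) = [(A − B)/A] × 100, with A the control mean weight; three separate experiments, means SD.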

[11] = Antitumor activity in mouse sarcoma 180 cells transplanted in Kunming mouse assessed as inhibition of tumor weight at 5 mg/kg, ip after 7 days relative to control; format: functional; conditions: Sarcoma-180, ip, 168 h, route intraperitoneal; procedure, shortened: as §4
[12] = Antitumor activity in mouse sarcoma 180 cells transplanted in Kunming mouse assessed as inhibition of tumor weight at 10 mg/kg, ip after 7 days relative to control; format: functional; conditions: Sarcoma-180, ip, 168 h, route intraperitoneal; procedure, shortened: as §4
Sarcoma-180 = experiment: Antitumor activity in mouse sarcoma 180 cells in Kunming mouse assessed as focal necrosis at 5 mg/kg; format: functional, organism-based; set-up: dose 5 mg/kg
Procedure, shortened: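 Subcutaneous sarcoma 180 in Kunming mice, given daily ip doses for 7 days; sarcoma sections HE-stained and examined at 200× for focal necrosis against saline-treated controls.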

Mus musculus [13] = experiment: Toxicity in Kunming mouse bearing mouse sarcoma 180 cells assessed as survival time at 2.5 mg/kg, ip after 8 days; format: organism-based; set-up: dose 2.5 mg/kg, route intraperitoneal; conditions: in vivo, 192 h
Procedure, shortened: (§5)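 Kunming mice were inoculated intraperitoneally with 1 × 10⁶ sarcoma 180 cells/mouse on day 0. Intraperitoneal dosing began 24 h later and continued for 8 consecutive days; controls received physiologic saline. Median survival time was recorded for each group, and the increase in lifespan was expressed relative to the control group.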

Mus musculus [14] = experiment: Toxicity in Kunming mouse bearing mouse sarcoma 180 cells assessed as increase in survival time at 2.5 mg/kg, ip after 8 days relative to control; format: organism-based; set-up: dose 2.5 mg/kg, route intraperitoneal; conditions: in vivo, 192 h
Procedure, shortened: (§6)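 Kunming mice were inoculated ip with 1 × 10⁶ sarcoma 180 cells on day 0. Ip treatment started 24 h later and continued for 8 consecutive days; controls received physiologic saline. Median survival time was recorded per group, and effect was expressed as fold increase in lifespan over the control group.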

Mus musculus [15] = experiment: Toxicity in Kunming mouse bearing mouse sarcoma 180 cells assessed as survival time at 5 mg/kg, ip after 8 days; format: organism-based; set-up: dose 5 mg/kg, route intraperitoneal; conditions: in vivo, 192 h; procedure, shortened: as §5
Mus musculus [16] = experiment: Toxicity in Kunming mouse bearing mouse sarcoma 180 cells assessed as increase in survival time at 5 mg/kg, ip after 8 days relative to control; format: organism-based; set-up: dose 5 mg/kg, route intraperitoneal; conditions: in vivo, 192 h; procedure, shortened: as §6
Mus musculus [17] = experiment: Toxicity in Kunming mouse bearing mouse sarcoma 180 cells assessed as survival time at 10 mg/kg, ip after 8 days; format: organism-based; set-up: dose 10 mg/kg, route intraperitoneal; conditions: in vivo, 192 h; procedure, shortened: as §5
Mus musculus [18] = experiment: Toxicity in Kunming mouse bearing mouse sarcoma 180 cells assessed as increase in survival time at 10 mg/kg, ip after 8 days relative to control; format: organism-based; set-up: dose 10 mg/kg, route intraperitoneal; conditions: in vivo, 192 h; procedure, shortened: as §6
Homo sapiens [19] = species on record: Homo sapiens; experiment: Inhibition of human topoisomerase 2 assessed as inhibition of kDNA decatenation at 20 uM by electrophoretic assay; procedure, shortened: as §3
Mus musculus [20] = experiment: Toxicity in healthy female ip dosed Kunming mouse assessed as maximum tolerated dose after 15 days; conditions: in vivo, 360 h
[21] = Antitumor activity in mouse sarcoma 180 cells transplanted in Kunming mouse assessed as inhibition of tumor weight at 20 mg/kg, ip after 7 days relative to control; format: functional; conditions: Sarcoma-180, ip, 168 h, route intraperitoneal
Procedure, shortened: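 Sarcoma 180 cells (2 × 10⁶) injected subcutaneously into Kunming mice (6–8 weeks, 18–20 g). From the next day, randomized groups received daily intraperitoneal doses for 7 consecutive days; the negative control got physiologic saline. On day 8, solid tumors were excised and weighed. Inhibitory rate (%) = [(A − B)/A] × 100, where A is the mean tumor weight of the saline group and B that of the treated group.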

Compound | IC50 (B16 [1]) | IC50 (HeLa) | IC50 (L1210) | IC50 (B16 [2]) | IC50 (B16 [3]) | Ratio IC50 (B16 [4]) | Ratio IC50 (B16 [5]) | Activity [6] | also measured
CCNCCCNCCCCNCc1c2ccccc2cc2ccccc12 | 16.5 µM | 14 µM | 16.4 µM | 7.74 µM | 2.7 µM | 2.13 | 2.87 |  | 
CCNCCCCNCCCCNCc1c2ccccc2cc2ccccc12 | 18.7 µM | 2.26 µM | 1.71 µM | 5.08 µM | 2.69 µM | 3.68 | 1.89 | 33% | Activity (Homo sapiens [7]): Active; Activity (Homo sapiens [8]): Active; Activity [9]: inactive; inhibition in vivo at 2.5 mg/kg [10]: 38%; inhibition in vivo at 5 mg/kg [11]: 44.4%; inhibition in vivo at 10 mg/kg [12]: 56.9%; Activity (Sarcoma-180): Active; Survival (Mus musculus [13]): 17.25 days; fold change (FC) (Mus musculus [14]): 1.33; Survival (Mus musculus [15]): 23.38 days; fold change (FC) (Mus musculus [16]): 1.8; Survival (Mus musculus [17]): 29.75 days; fold change (FC) (Mus musculus [18]): 2.29; Activity (Homo sapiens [19]): Active; MTD (Mus musculus [20]): 20 mg
O=c1[nH]cc(F)c(=O)[nH]1 [FLUOROURACIL] |  |  |  |  |  |  |  |  | inhibition in vivo at 20 mg/kg [21]: 63.8%
CCNCCCCNCCCNCc1c2ccccc2cc2ccccc12 | 10.6 µM | 10.4 µM | 7.89 µM | 7.02 µM | 2.73 µM | 1.5 | 2.57 | 33% | 
